Experimental data reported in ChEMBL document CHEMBL1136814, “Design of a new peptidomimetic agonist for the melanocortin receptors based on the solution structure of the peptide ligand, Ac-Nle-cyclo[Asp-Pro-DPhe-Arg-Trp-Lys]-NH(2)” (Bioorg Med Chem Lett, 2003).

Tests used:
Melanocortin receptor 4 [1] = biological target: T1, Melanocortin receptor 4 (Homo sapiens, UniProt P32245); assay: Binding affinity towards human melanocortin 4 receptor (hMC4R) using [125I]NDP-alpha-MSH as radioligand
Summary of the method: (§1)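 Nonspecific binding taken with excess unlabeled NDP-MSH. Stopped by rapid filtration through GF/C glass-fibre filters, three ice-cold water washes, bound radioactivity by scintillation counting. IC50 from nonlinear regression of concentration curves.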

Melanocortin receptor 3 = Melanocortin receptor 3 (Homo sapiens, UniProt P41968); assay: Binding affinity towards human melanocortin 3 receptor (hMC3R) using [125I]NDP-alpha-MSH as radioligand; summary of the method: as §1
Melanocortin receptor 3, sequence (P41968 whole entry): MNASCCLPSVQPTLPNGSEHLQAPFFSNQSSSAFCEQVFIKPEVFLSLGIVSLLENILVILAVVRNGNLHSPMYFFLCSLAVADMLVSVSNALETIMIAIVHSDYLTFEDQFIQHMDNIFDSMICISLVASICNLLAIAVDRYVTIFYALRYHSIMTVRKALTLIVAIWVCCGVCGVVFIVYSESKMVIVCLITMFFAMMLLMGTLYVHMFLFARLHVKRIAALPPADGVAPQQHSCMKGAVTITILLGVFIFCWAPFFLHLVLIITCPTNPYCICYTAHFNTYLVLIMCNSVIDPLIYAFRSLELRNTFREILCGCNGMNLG

[2] = biological target: Melanocyte-stimulating hormone receptor (Mus musculus, UniProt Q01727); assay: Binding affinity towards mouse Melanocortin 1 receptor (mMC1R) using [125I]NDP-alpha-MSH as radioligand
Melanocyte-stimulating hormone receptor, sequence (Q01727 whole entry): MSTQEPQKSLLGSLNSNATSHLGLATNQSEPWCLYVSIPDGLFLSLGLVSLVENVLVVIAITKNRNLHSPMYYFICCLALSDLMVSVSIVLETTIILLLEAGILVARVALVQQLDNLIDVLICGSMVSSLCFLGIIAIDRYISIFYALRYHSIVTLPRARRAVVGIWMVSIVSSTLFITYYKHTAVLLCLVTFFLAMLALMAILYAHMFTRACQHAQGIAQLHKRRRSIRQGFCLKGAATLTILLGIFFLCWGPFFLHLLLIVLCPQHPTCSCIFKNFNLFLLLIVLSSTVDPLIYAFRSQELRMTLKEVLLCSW
Summary of the method: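 Receptor membranes ([…]) incubated 2 h at 30 °C in assay buffer with test compound at various concentrations plus 0.2 nM 125I-NDP-α-MSH. Nonspecific binding taken with excess unlabeled NDP-MSH. Stopped by rapid filtration through GF/C glass-fibre filters, three ice-cold water washes, bound radioactivity by scintillation counting. IC50 from nonlinear regression of concentration curves.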

Melanocortin receptor 4 [3] = biological target: T1, Melanocortin receptor 4; assay: Intracellular levels of cAMP in HEK 293 cells expressing human melanocortin 4 receptor (hMC4R); format: cell-based, HEK293
Summary of the method: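 Cells seeded at 75,000/well on fibronectin and assayed about 48 h later. Medium replaced with DMEM containing IBMX, peptide added across a six-point dilution range starting at 0.1 nM, 30 min at 37 °C. Lysis stopped the reaction; cAMP quantified by chemiluminescent ELISA. EC50 reported as mean ± SEM of two determinations.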

T1 sequence (P32245 whole entry): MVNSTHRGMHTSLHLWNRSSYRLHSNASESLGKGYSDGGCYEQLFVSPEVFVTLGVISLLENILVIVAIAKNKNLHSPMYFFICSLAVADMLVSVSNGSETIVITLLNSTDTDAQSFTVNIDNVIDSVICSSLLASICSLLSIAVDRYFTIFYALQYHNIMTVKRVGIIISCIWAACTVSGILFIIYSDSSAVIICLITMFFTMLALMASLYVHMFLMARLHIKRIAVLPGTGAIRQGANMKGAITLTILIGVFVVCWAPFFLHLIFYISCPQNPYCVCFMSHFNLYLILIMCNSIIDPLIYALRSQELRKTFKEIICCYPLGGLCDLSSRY

Compound: CC(=O)N[C@@H](Cc1ccccc1)C(=O)N(CCCCN)C1CCC(N(CCc2c[nH]c3ccccc23)C(C)=O)CC1 (stereo partly drawn)
- IC50 (Melanocortin receptor 4 [1]): 9.25 µM
- IC50 (Melanocortin receptor 3): > 10 µM
- IC50 [2]: 10 µM

Compound: CC(=O)N(CCCCN=C(N)N)C1CCC(N(CCc2c[nH]c3ccccc23)C(C)=O)CC1 (stereo not drawn)
- IC50 (Melanocortin receptor 4 [1]): > 10 µM
- IC50 (Melanocortin receptor 3): > 10 µM
- IC50 [2]: > 10 µM

Compound: CC(=O)N[C@@H](Cc1ccccc1)C(=O)N(CCCCN=C(N)N)C1CCC(N(C)C(C)=O)CC1 (stereo partly drawn)
- IC50 (Melanocortin receptor 4 [1]): > 10 µM
- IC50 (Melanocortin receptor 3): > 10 µM
- IC50 [2]: 9 µM

Compound: CC(=O)N[C@H](Cc1ccccc1)C(=O)N(CCCCNC(=N)N)C1CCC(N(CCc2c[nH]c3ccccc23)C(C)=O)CC1 (stereo in doubt; 11)
- IC50 (Melanocortin receptor 4 [1]): 0.5 µM

Compound: CC(=O)N[C@H](Cc1ccccc1)C(=O)N(CCCCNC(=N)N)C1CCC(N(CCc2c[nH]c3ccccc23)C(C)=O)CC1 (stereo in doubt; cis)
- EC50 (Melanocortin receptor 4 [3]): 0.004 µM
- IC50 (Melanocortin receptor 4 [1]): 0.0077 µM
- IC50 (Melanocortin receptor 3): 0.28 µM
- IC50 [2]: 0.051 µM

Compound: CC(=O)N[C@H](Cc1ccccc1)C(=O)N(CCCCNC(=N)N)C1CCC(N(CCc2c[nH]c3ccccc23)C(C)=O)CC1 (stereo in doubt; trans)
- EC50 (Melanocortin receptor 4 [3]): 0.68 µM
- IC50 (Melanocortin receptor 4 [1]): 3.5 µM
- IC50 (Melanocortin receptor 3): > 10 µM
- IC50 [2]: > 10 µM
